Screening results from PubChem.
Only some compounds are listed: those with a hit (about 3.5% of all), similar ones and a draw of the others.
Apaf1 inhib: inhibitors of human Apaf-1 apoptosome, primary screen, biochemical, DEVD-Rh110 fluorescence, uHTS; inhibition, % at 20 µM; 330,000 compounds, 0.71% hits; AID 489030, 2010; reconstituted apoptosome caspase-3 activity; Apoptotic protease-activating factor 1 (Homo sapiens), O14727; active = inhibition of at least 40% at 20 µM;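 also: plate controls were DMSO wells for no effect and DEVD-CHO caspase inhibitor wells for full effect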
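Material: reconstituted apoptosome with Apaf-1, cytochrome c, caspase-9, procaspase-3, dATP; medium: pH 7.5 Hepes buffer with CHAPS, BSA, DTT; also added: cytochrome c and DEVD-Rh110 substrate; timing: 30 min plus 50 min, RT; signal: Rh110 fluorescence intensity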
PAFAH2 FP inh: PAFAH2 enzyme inhibitors, primary screen, biochemical, fluorescence polarization, human | Platelet-activating factor acetylhydrolase 2, cytoplasmic (Homo sapiens), Q99487 | recombinant PAFAH2, FP-rhodamine activity probe | inhibition, % at 3.39 µM | 340,000 compounds, 0.99% hits | AID 492956, 2010;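 active = inhibition above the mean over all tested compounds plus 3 SD, cut at about 30% in these data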;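 also: inhibitors block probe labeling of enzyme so polarization drops; 0% = enzyme with DMSO and 100% = wells lacking PAFAH2 protein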
PREPL inhibitor: PREPL enzyme inhibitors, primary screen, biochemical, fluorescence polarization; Prolyl endopeptidase-like (Homo sapiens), Q4J6C6; recombinant PREPL, fluorescence polarization activity-based probe; inhibition, % at 5.96 µM; 320,000 compounds, 0.68% hits; in the data active = inhibition above about 43%;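 also: 0% = enzyme with DMSO and 100% = wells lacking enzyme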
PAFAH1B3 inh: PAFAH1B3 enzyme inhibitors, primary screen, biochemical, fluorescence polarization, human. Platelet-activating factor acetylhydrolase IB subunit alpha1 (Homo sapiens), Q15102. recombinant PAFAH1B3, FP-rhodamine probe. inhibition, % at 3.39 µM. 340,000 compounds, 0.28% hits;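 active = inhibition above the screen-wide average of all tested compounds plus 3 SD, cut at about 25% in these data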;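 also: 0% = enzyme with DMSO only and 100% = wells lacking PAFAH1B3 protein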
PAFAH1B2 inh: PAFAH1B2 enzyme inhibitors, primary screen, biochemical, fluorescence polarization, human | inhibition, % at 3.39 µM | recombinant PAFAH1B2, FP-rhodamine activity probe | 340,000 compounds, 1.2% hits | Platelet-activating factor acetylhydrolase IB subunit alpha2 (Homo sapiens), P68402;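 active = inhibition above the mean of all tested compounds plus 3 SD, cut at about 24% in these data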;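 also: 0% = enzyme with DMSO and 100% = wells lacking PAFAH1B2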
pPAFAH inh: pPAFAH enzyme inhibitors, primary screen, biochemical, fluorescence polarization, human; Platelet-activating factor acetylhydrolase (Homo sapiens), Q13093; AID 463082, 2010; inhibition, % at 3.39 µM; recombinant pPAFAH, FP-rhodamine probe fluorescence polarization; 330,000 compounds, 1.5% hits;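 active = inhibition above the mean inhibition across the screen plus 3 SD, cut at about 25% in these data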;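 also: inhibitors block binding of the rhodamine activity-based probe so polarization drops; 0% = enzyme with DMSO and 100% = wells lacking pPAFAH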
Apaf-1 inh conf: Apaf-1 inhibitors, single-dose retest, confirmation, biochemical, fluorescence, DEVD-Rh110, 20 µM; shares compounds with Apaf1 inhib; inhibition, % at 20 µM; 1,800 compounds, 25% hits; reconstituted apoptosome, caspase-3 DEVD-Rh110 fluorescence;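 active = mean inhibition of at least 40% at 20 µM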;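 also: plate controls were DMSO wells for no effect and DEVD-CHO caspase inhibitor control wells for full effect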
Rh110 quench: Rh110 fluorescence interference by putative Apaf-1 inhibitors, confirmation, artefact control for Apaf-1 inhibitor project, biochemical, 20 µM; shares compounds with Apaf1 inhib; quenched caspase reaction; activation (fluorescence interference), % at 20 µM; 1,800 tested, under 10 active;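 active = signal rise of 40% or more at 20 µM, treated as a fluorescence artifact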
Fluor interf inh: fluorescence interference of Apaf-1 inhibitor hits, dose response, artefact control for Apaf-1 inhibitor project | shares compounds with Apaf1 inhib | 460 tested, under 10 active | IC50, µM | fluorescence interference counterscreen, Apaf-1 assay format; call rule not given here
The depositor's hits bear a star; . = no result shown.

SMILES | Apaf1 inhib | PAFAH2 FP inh | PREPL inhibitor | PAFAH1B3 inh | PAFAH1B2 inh | pPAFAH inh | Apaf-1 inh conf | Rh110 quench | others
Cc1ccn2c(NC3CCCCC3)c(-c3cccc(SC4CCCCC4)c3)nc2c1 | 40.4* | 4.7 | 7.1 | 4.4 | 7.0 | 7.9 | 15.7 | -7.6
Cc1cc(C)nc(/N=c2/ssnc2Cl)c1 | 71.1* | 11.0 | -3.1 | 18.6 | 9.8 | -0.5 | 82.0* | 1.2 | Fluor interf inh=>100
O=C(CSc1nnc(CNC(=O)c2c(F)cccc2Cl)o1)NCCc1ccccc1 | -0.4 | 1.0 | 6.3 | 2.0 | -1.4 | 2.2 | . | .
CCCCC(=O)c1ccc(O)cc1 | -22.1 | -0.7 | 7.3 | 6.1 | 3.0 | 18.6 | . | .
C#CCOCCOCCOCCNc1nc(N2CCN(C(=O)[C@H](CCCCN)n3cc(CN)nn3)CC2)nc(N2CCN(C(=O)[C@H](CCCCN)n3cc(CN)nn3)CC2)n1 | 44.1* | 6.2 | 8.9 | 4.7 | 3.4 | -1.6 | -5.0 | 0.3
COCCNC(=O)c1c(N)n(CCC2=CCCCC2)c2nc3ccccc3nc12 | 63.3* | 5.9 | 17.1 | 8.0 | 4.7 | 9.9 | 34.0 | 15.0
Cc1nn(-c2ccccc2)c(Cl)c1/C=N/Nc1ccc(Cl)c(C(=O)O)c1 | -12.3 | 20.1 | 13.6 | 5.2 | 7.1 | 6.6 | . | .
COC(=O)C1=C(C)N(Cc2ccccc2)C(=NCc2ccccc2)N[C@H]1c1ccccc1 | 47.2* | 0.7 | 6.3 | -2.9 | 7.8 | -1.5 | 13.4 | 18.5
C#CCOCCOCCOCCNc1nc(N2CCN(C(=O)CCCCCCCCCCNC(=O)[C@@H](CCC(=O)O)n3cc(CCCCCN)nn3)CC2)nc(N2CCN(C(=O)CCCCCCCCCCNC(=O)[C@H](CCCCN)n3cc(C[C@@H](C)CC)nn3)CC2)n1 | 71.7* | -6.2 | 30.7 | -0.5 | -0.7 | 2.6 | 49.5* | 6.7 | Fluor interf inh=>100
S=C(Nc1ccc(Cl)cc1)Nc1cccc2cnccc12 | 82.7* | 3.3 | 42.8 | 12.5 | 3.0 | 19.3 | 17.0 | -0.6
COc1ccc2nc(C)cc(N/N=C/c3ccccc3)c2c1 | 50.3* | 4.1 | 19.3 | 5.6 | 3.4 | 6.5 | 3.7 | 6.9
O=C(NCc1cccs1)c1cc(-c2ccncc2)nc2ccc(Br)cc12 | 1.2 | . | -32.3 | . | . | 0.8 | . | .
COc1ccc2[nH]c(=O)c(CNc3ccccc3OC)cc2c1 | 50.9* | 3.3 | 16.1 | 1.0 | 3.4 | 6.8 | 42.8* | 4.6 | Fluor interf inh=>100
Cc1ccc(Cn2nnc3c(=O)[nH]c(C4CCN(S(=O)(=O)c5ccc(C)cc5)CC4)nc32)cc1 | 19.7 | -1.8 | 5.1 | -4.2 | 0.9 | 5.9 | . | .
O=C1c2ccccc2-c2nnc(-c3ccc(F)cc3)cc21 | 78.2* | 10.9 | 18.0 | 8.9 | 4.6 | -1.7 | 9.1 | 2.3
O=C(CSc1nc2ccccc2c(=O)[nH]1)NCc1ccc(Cl)cc1 | 2.6 | 0.7 | 0.8 | 2.7 | 15.9 | -0.8 | . | .
O=C(CCN1C(=O)c2ccccc2C1=O)C1=NN[C@@H]2C(=O)N(c3ccc4c(c3)OCCO4)C(=O)[C@H]12 | -8.4 | . | -1.7 | . | . | -5.1 | . | .
Cc1cc(C)c(S(=O)(=O)/N=C2\C=C(NS(=O)(=O)c3ccccc3)C(=O)c3ccccc32)c(C)c1 | 63.5* | 4.1 | -4.6 | -5.0 | -0.4 | 1.0 | 48.4* | -0.7 | Fluor interf inh=>100
O=C(NCC(c1cccnc1)N1CCOCC1)Nc1ccccc1 (centres undefined) | -0.8 | -0.8 | -2.6 | 0.5 | 4.0 | 9.4 | . | .
